Measurements from ChEMBL document CHEMBL1129660, “Studies on 6-aminoquinolones: synthesis and antibacterial evaluation of 6-amino-8-methylquinolones” (J Med Chem, 1996).
In brackets after ≈: the same amount, converted by molar mass.

Tested on: Pseudomonas aeruginosa
Assay: Antibacterial activity tested against P. ae (Pseudomonas aeruginosa) ATCC 9027
Assay type: functional
Procedure, shortened: (§1)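 MICs (µg/mL) determined by conventional agar dilution against a panel of eight Gram-negative and five Gram-positive reference strains.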

**Q.** With `CN1CCN(c2cc3c(cc2N)c(=O)c(C(=O)O)cn3-c2ccc(F)cc2)CC1` as the compound, how does the MIC read?
**A.** The MIC was 8 µg/mL (≈ 20.2 µM).

**Q.** With `Cc1c(N2CC=CCC2)c(N)cc2c(=O)c(C(=O)O)cn(C3CC3)c12` as the compound, how does the MIC read?
**A.** The MIC was > 128 µg/mL.

**Q.** Which MIC does the source give for `Cc1c(N2CCNC(C)C2)c(N)cc2c(=O)c(C(=O)O)cn(C3CC3)c12` (stereo not given) here?
**A.** Its MIC is 1 µg/mL (≈ 2.81 µM).

Tested on: Escherichia coli
Assay: Antibacterial activity tested against Escherichia coli ATCC 8739
Assay type: functional
Procedure, shortened: as §1

**Q.** With `CN1CCN(c2cc3c(cc2N)c(=O)c(C(=O)O)cn3-c2ccc(F)cc2)CC1` as the compound, how does the MIC read?
**A.** The MIC was 0.125 µg/mL (≈ 0.315 µM).

**Q.** For `Cc1c(N2CC=CCC2)c(N)cc2c(=O)c(C(=O)O)cn(C3CC3)c12`, which MIC is on record?
**A.** Its MIC is 1 µg/mL (≈ 2.95 µM).

**Q.** With `Cc1c(N2CCNC(C)C2)c(N)cc2c(=O)c(C(=O)O)cn(C3CC3)c12` (stereo not given) as the compound, how does the MIC read?
**A.** The MIC was 0.125 µg/mL (≈ 0.351 µM).

Tested on: Staphylococcus aureus
Assay: Antibacterial activity against Staphylococcus aureus MPR 5
Assay type: functional
Procedure, shortened: as §1

**Q.** With `CN1CCN(c2cc3c(cc2N)c(=O)c(C(=O)O)cn3-c2ccc(F)cc2)CC1` as the compound, how does the MIC read?
**A.** Its MIC is 4 µg/mL (≈ 10.1 µM).

**Q.** Which MIC does the source give for `Cc1c(N2CC=CCC2)c(N)cc2c(=O)c(C(=O)O)cn(C3CC3)c12` here?
**A.** The MIC was > 128 µg/mL.

**Q.** For `Cc1c(N2CCNC(C)C2)c(N)cc2c(=O)c(C(=O)O)cn(C3CC3)c12` (stereo not given), which MIC is on record?
**A.** Its MIC is 1 µg/mL (≈ 2.81 µM).

Tested on: Enterobacter cloacae
Assay: Antibacterial activity tested against Enterobacter cloacae OMNFI 174
Assay type: functional

**Q.** For `CN1CCN(c2cc3c(cc2N)c(=O)c(C(=O)O)cn3-c2ccc(F)cc2)CC1`, which MIC is on record?
**A.** The MIC was 4 µg/mL (≈ 10.1 µM).

**Q.** For `Cc1c(N2CC=CCC2)c(N)cc2c(=O)c(C(=O)O)cn(C3CC3)c12`, which MIC is on record?
**A.** Its MIC is > 128 µg/mL.

**Q.** Which MIC does the source give for `Cc1c(N2CCNC(C)C2)c(N)cc2c(=O)c(C(=O)O)cn(C3CC3)c12` (stereo not given) here?
**A.** Its MIC is 0.125 µg/mL (≈ 0.351 µM).

Tested on: Proteus vulgaris
Assay: Antibacterial activity tested against Proteus vulgaris CNUR 5
Assay type: functional
Procedure, shortened: as §1

**Q.** Which MIC does the source give for `CN1CCN(c2cc3c(cc2N)c(=O)c(C(=O)O)cn3-c2ccc(F)cc2)CC1` here?
**A.** The MIC was 128 µg/mL (≈ 323 µM).

**Q.** With `Cc1c(N2CC=CCC2)c(N)cc2c(=O)c(C(=O)O)cn(C3CC3)c12` as the compound, how does the MIC read?
**A.** Its MIC is > 128 µg/mL.

**Q.** With `Cc1c(N2CCNC(C)C2)c(N)cc2c(=O)c(C(=O)O)cn(C3CC3)c12` (stereo not given) as the compound, how does the MIC read?
**A.** The MIC was 4 µg/mL (≈ 11.2 µM).

Tested on: Staphylococcus aureus
Assay: Antibacterial activity against Staphylococcus aureus ATCC 6538
Assay type: functional
Procedure, shortened: as §1

**Q.** Which MIC does the source give for `CN1CCN(c2cc3c(cc2N)c(=O)c(C(=O)O)cn3-c2ccc(F)cc2)CC1` here?
**A.** Its MIC is 8 µg/mL (≈ 20.2 µM).

**Q.** Which MIC does the source give for `Cc1c(N2CC=CCC2)c(N)cc2c(=O)c(C(=O)O)cn(C3CC3)c12` here?
**A.** Its MIC is > 128 µg/mL.

**Q.** For `Cc1c(N2CCNC(C)C2)c(N)cc2c(=O)c(C(=O)O)cn(C3CC3)c12` (stereo not given), which MIC is on record?
**A.** The MIC was 1 µg/mL (≈ 2.81 µM).

Tested on: Bacteria
Assay: Geometric mean of antibacterial activity (Gram +ve bacteria) of the compound
Assay type: functional
Procedure, shortened: (§2)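 Geometric means calculated from agar-dilution MICs (µg/mL), taken separately across the five Gram-positive and the eight Gram-negative panel strains.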

**Q.** Which Geometric mean does the source give for `CN1CCN(c2cc3c(cc2N)c(=O)c(C(=O)O)cn3-c2ccc(F)cc2)CC1` here?
**A.** Its Geometric mean is 10.556.

**Q.** Which Geometric mean does the source give for `Cc1c(N2CC=CCC2)c(N)cc2c(=O)c(C(=O)O)cn(C3CC3)c12` here?
**A.** Its Geometric mean is 128.

**Q.** With `Cc1c(N2CCNC(C)C2)c(N)cc2c(=O)c(C(=O)O)cn(C3CC3)c12` (stereo not given) as the compound, how does the Geometric mean read?
**A.** Its Geometric mean is 1.319.

Tested on: Providencia stuartii
Assay: Antibacterial activity tested against Providencia stuartii CNUR 5
Assay type: functional
Procedure, shortened: as §1

**Q.** For `CN1CCN(c2cc3c(cc2N)c(=O)c(C(=O)O)cn3-c2ccc(F)cc2)CC1`, which MIC is on record?
**A.** The MIC was 4 µg/mL (≈ 10.1 µM).

**Q.** Which MIC does the source give for `Cc1c(N2CC=CCC2)c(N)cc2c(=O)c(C(=O)O)cn(C3CC3)c12` here?
**A.** Its MIC is > 128 µg/mL.

**Q.** With `Cc1c(N2CCNC(C)C2)c(N)cc2c(=O)c(C(=O)O)cn(C3CC3)c12` (stereo not given) as the compound, how does the MIC read?
**A.** The MIC was 2 µg/mL (≈ 5.61 µM).

Tested on: Klebsiella pneumoniae
Assay: Antibacterial activity tested against Klebsiella pneumoniae (Klebsiella pneumoniae) ATCC 10031
Assay type: functional
Procedure, shortened: as §1

**Q.** Which MIC does the source give for `CN1CCN(c2cc3c(cc2N)c(=O)c(C(=O)O)cn3-c2ccc(F)cc2)CC1` here?
**A.** The MIC was 0.125 µg/mL (≈ 0.315 µM).

**Q.** For `Cc1c(N2CC=CCC2)c(N)cc2c(=O)c(C(=O)O)cn(C3CC3)c12`, which MIC is on record?
**A.** The MIC was 1 µg/mL (≈ 2.95 µM).

**Q.** For `Cc1c(N2CCNC(C)C2)c(N)cc2c(=O)c(C(=O)O)cn(C3CC3)c12` (stereo not given), which MIC is on record?
**A.** Its MIC is 0.03 µg/mL (≈ 0.0842 µM).

Tested on: Staphylococcus epidermidis
Assay: Antibacterial activity tested against Staphylococcus epidermidis CPHL A2
Assay type: functional
Procedure, shortened: as §1

**Q.** Which MIC does the source give for `CN1CCN(c2cc3c(cc2N)c(=O)c(C(=O)O)cn3-c2ccc(F)cc2)CC1` here?
**A.** Its MIC is 8 µg/mL (≈ 20.2 µM).

**Q.** With `Cc1c(N2CC=CCC2)c(N)cc2c(=O)c(C(=O)O)cn(C3CC3)c12` as the compound, how does the MIC read?
**A.** Its MIC is > 128 µg/mL.

**Q.** Which MIC does the source give for `Cc1c(N2CCNC(C)C2)c(N)cc2c(=O)c(C(=O)O)cn(C3CC3)c12` (stereo not given) here?
**A.** The MIC was 1 µg/mL (≈ 2.81 µM).

Tested on: not listed separately
Assay: Geometric mean of antibacterial activity (Gram -ve bacteria) of the compound
Assay type: functional
Procedure, shortened: as §2

**Q.** With `CN1CCN(c2cc3c(cc2N)c(=O)c(C(=O)O)cn3-c2ccc(F)cc2)CC1` as the compound, how does the Geometric mean read?
**A.** The Geometric mean was 1.834.

**Q.** Which Geometric mean does the source give for `Cc1c(N2CC=CCC2)c(N)cc2c(=O)c(C(=O)O)cn(C3CC3)c12` here?
**A.** Its Geometric mean is 20.749.

**Q.** With `Cc1c(N2CCNC(C)C2)c(N)cc2c(=O)c(C(=O)O)cn(C3CC3)c12` (stereo not given) as the compound, how does the Geometric mean read?
**A.** The Geometric mean was 0.225.

Tested on: Escherichia coli
Assay: Antibacterial activity tested against Escherichia coli ISF 432
Assay type: functional
Procedure, shortened: as §1

**Q.** For `CN1CCN(c2cc3c(cc2N)c(=O)c(C(=O)O)cn3-c2ccc(F)cc2)CC1`, which MIC is on record?
**A.** Its MIC is 0.125 µg/mL (≈ 0.315 µM).

**Q.** With `Cc1c(N2CC=CCC2)c(N)cc2c(=O)c(C(=O)O)cn(C3CC3)c12` as the compound, how does the MIC read?
**A.** Its MIC is 1 µg/mL (≈ 2.95 µM).

**Q.** Which MIC does the source give for `Cc1c(N2CCNC(C)C2)c(N)cc2c(=O)c(C(=O)O)cn(C3CC3)c12` (stereo not given) here?
**A.** Its MIC is 0.03 µg/mL (≈ 0.0842 µM).

Tested on: Shigella
Assay: Antibacterial activity tested against Shigella enteritidis
Assay type: functional
Procedure, shortened: as §1

**Q.** With `CN1CCN(c2cc3c(cc2N)c(=O)c(C(=O)O)cn3-c2ccc(F)cc2)CC1` as the compound, how does the MIC read?
**A.** The MIC was 4 µg/mL (≈ 10.1 µM).

**Q.** For `Cc1c(N2CC=CCC2)c(N)cc2c(=O)c(C(=O)O)cn(C3CC3)c12`, which MIC is on record?
**A.** The MIC was > 128 µg/mL.

**Q.** Which MIC does the source give for `Cc1c(N2CCNC(C)C2)c(N)cc2c(=O)c(C(=O)O)cn(C3CC3)c12` (stereo not given) here?
**A.** Its MIC is 0.06 µg/mL (≈ 0.168 µM).

Tested on: Staphylococcus epidermidis
Assay: Antibacterial activity tested against Staphylococcus epidermidis HCF Berset C
Assay type: functional
Procedure, shortened: as §1

**Q.** With `CN1CCN(c2cc3c(cc2N)c(=O)c(C(=O)O)cn3-c2ccc(F)cc2)CC1` as the compound, how does the MIC read?
**A.** Its MIC is 8 µg/mL (≈ 20.2 µM).

**Q.** With `Cc1c(N2CC=CCC2)c(N)cc2c(=O)c(C(=O)O)cn(C3CC3)c12` as the compound, how does the MIC read?
**A.** The MIC was > 128 µg/mL.

**Q.** With `Cc1c(N2CCNC(C)C2)c(N)cc2c(=O)c(C(=O)O)cn(C3CC3)c12` (stereo not given) as the compound, how does the MIC read?
**A.** The MIC was 1 µg/mL (≈ 2.81 µM).

Tested on: Enterococcus faecalis
Assay: Antibacterial activity tested against Streptococcus faecalis LEP Br
Assay type: functional
Procedure, shortened: as §1

**Q.** Which MIC does the source give for `CN1CCN(c2cc3c(cc2N)c(=O)c(C(=O)O)cn3-c2ccc(F)cc2)CC1` here?
**A.** The MIC was 64 µg/mL (≈ 161 µM).

**Q.** Which MIC does the source give for `Cc1c(N2CC=CCC2)c(N)cc2c(=O)c(C(=O)O)cn(C3CC3)c12` here?
**A.** The MIC was > 128 µg/mL.

**Q.** Which MIC does the source give for `Cc1c(N2CCNC(C)C2)c(N)cc2c(=O)c(C(=O)O)cn(C3CC3)c12` (stereo not given) here?
**A.** The MIC was 4 µg/mL (≈ 11.2 µM).
